The values that follow come from ChEMBL document CHEMBL1938274, “Discovery of potent and specific CXCR3 antagonists” (Bioorg Med Chem Lett, 2012).

Data set [1] deals with T1, C-X-C chemokine receptor type 3 (Homo sapiens, UniProt P49682).
T1 sequence (P49682 whole entry): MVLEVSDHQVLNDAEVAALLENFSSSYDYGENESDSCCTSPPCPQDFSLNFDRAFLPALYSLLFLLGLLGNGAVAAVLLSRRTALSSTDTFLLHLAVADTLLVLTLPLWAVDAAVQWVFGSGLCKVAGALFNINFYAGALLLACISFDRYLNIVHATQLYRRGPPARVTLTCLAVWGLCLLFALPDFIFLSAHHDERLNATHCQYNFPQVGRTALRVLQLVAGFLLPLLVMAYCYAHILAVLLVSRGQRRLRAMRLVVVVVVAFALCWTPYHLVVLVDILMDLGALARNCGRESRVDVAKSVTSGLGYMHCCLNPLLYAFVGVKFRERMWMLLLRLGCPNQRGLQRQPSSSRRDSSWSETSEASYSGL
As to the kind of experiment: Displacement of [125I]-IP-10 from CXCR3.

Data set [2] deals with T1, C-X-C chemokine receptor type 3. Description: Displacement of [125I]-IP-10 from CXCR3 in presence of 100% human serum.
The subject of data set [3] is PBL. As to the kind of experiment: Toxicity in human PBL assessed as chromosomal aberrations at 7.81 to 1000 ug/mL in the presence of S9. In kind it is cell-based. A digest of the protocol:
(§1)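 Cultured human peripheral blood lymphocytes exposed at 7.81–1000 μg/mL, with and without S9 metabolic activation; chromosomal aberrations scored.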

For data set [4], the system named is PBL. As to the kind of experiment: Toxicity in human PBL assessed as chromosomal aberrations at 7.81 to 1000 ug/mL. The format is cell-based. Put shortly: as §1
The next data set addresses Cytochrome P450 3A4 (Homo sapiens, UniProt P08684). Description: Time dependent inhibition of CYP3A4. The format is ADME.

Cytochrome P450 3A4, sequence (P08684 whole entry): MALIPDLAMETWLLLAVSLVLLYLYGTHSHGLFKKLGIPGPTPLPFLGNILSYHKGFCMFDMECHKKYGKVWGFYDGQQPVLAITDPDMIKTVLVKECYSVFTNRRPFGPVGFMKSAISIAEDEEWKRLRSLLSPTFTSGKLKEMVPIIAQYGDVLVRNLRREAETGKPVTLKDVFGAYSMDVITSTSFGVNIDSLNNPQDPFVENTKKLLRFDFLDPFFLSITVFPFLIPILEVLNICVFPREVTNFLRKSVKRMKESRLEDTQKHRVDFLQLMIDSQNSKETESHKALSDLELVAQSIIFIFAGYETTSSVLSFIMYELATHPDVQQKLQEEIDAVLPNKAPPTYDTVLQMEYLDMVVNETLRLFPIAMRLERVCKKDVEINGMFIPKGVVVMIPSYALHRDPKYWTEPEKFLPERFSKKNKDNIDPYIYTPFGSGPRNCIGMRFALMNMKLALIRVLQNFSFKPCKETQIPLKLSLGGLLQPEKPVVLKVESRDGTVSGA

In the case of `CCS(=O)(=O)CCN(C(=O)Cc1ccc(C(F)(F)F)c(F)c1)[C@H](C)c1nc2ncccc2c(=O)n1-c1ccc(Cl)cc1`, the IC50 in data set [1] was 7 nM; in data set [2], 21 nM. Also, the Activity result with PBL [3] and with PBL [4] was “Non-toxic” each time.
For the compound `CCS(=O)(=O)CCN(C(=O)Cc1ccc(F)c(C(F)(F)F)c1)[C@H](C)c1nc2ncccc2c(=O)n1-c1ccc(F)cc1`, the IC50 in data set [1] came to 42 nM; in data set [2], 50 nM. Further, the Activity entry in the data set on PBL [3] and with PBL [4] was “Non-toxic” each time.
With `C[C@H](c1nc2ccccn2c(=O)c1-c1ccc(C#N)cc1)N(CC1CCS(=O)(=O)CC1)C(=O)Cc1ccc(OC(F)(F)F)cc1`, the IC50 in data set [1] was determined as 6 nM; in data set [2] it was 22 nM. For the same compound, the Activity result in the data set with PBL [3] and in the data set on PBL [4] was “Toxic” each time.
As for `C[C@H](c1nc2ncccc2c(=O)n1-c1ccc(C#N)cc1)N(CC1CCS(=O)(=O)CC1)C(=O)Cc1ccc(C(F)(F)F)c(F)c1`, the IC50 in data set [1] was 7 nM; in data set [2], 15 nM. The Activity result with PBL [3] and in the data set on PBL [4] was “Toxic” each time.
Regarding `CCS(=O)(=O)CCN(C(=O)Cc1ccc(F)c(C(F)(F)F)c1)[C@H](C)c1nc2ccccn2c(=O)c1-c1ccc(O)cc1`, at Cytochrome P450 3A4, the TDI entry is given as “Active”.
As for `CCS(=O)(=O)CCN(C(=O)Cc1ccc(C(F)(F)F)c(F)c1)[C@H](C)c1nc2ncccc2c(=O)n1-c1ccc(C#N)cc1`, the Activity entry with PBL [3] and with PBL [4] was “Toxic” in each case.
As to `C[C@H](c1nc2ncccc2c(=O)n1-c1ccc(F)cc1)N(CC1CCS(=O)(=O)CC1)C(=O)Cc1ccc(C(F)(F)F)c(F)c1`, the figures for the IC50 in data set [1] and in data set [2] were 7 nM and 22 nM, respectively. Besides, the Activity result in the data set with PBL [3] and with PBL [4] was “Non-toxic” throughout.
`C[C@H](c1nc2ncccc2c(=O)n1-c1ccc(O)cc1)N(Cc1cccnc1)C(=O)Cc1ccc(OC(F)(F)F)cc1`: the figures for the IC50 in data set [1] and in data set [2] were 816 nM and 4.1 nM, respectively.
As to `CCS(=O)(=O)CCN(C(=O)Cc1ccc(F)c(C(F)(F)F)c1)[C@H](C)c1nc2ncccc2c(=O)n1-c1ccc(Cl)cc1`, the IC50 in data set [1] was found to be 6 nM; in data set [2], 22 nM. For the same compound, the Activity result in the data set on PBL [3] and in the data set on PBL [4] was “Non-toxic” each time.
Regarding `C[C@H](c1nc2ncccc2c(=O)n1-c1ccc(C#N)cc1)N(CCS(C)(=O)=O)C(=O)Cc1ccc(F)c(C(F)(F)F)c1`, the IC50 in data set [1] was 13 nM; in data set [2] it was 29 nM. For the same compound, the Activity result in the data set with PBL [3] and in the data set on PBL [4] was “Toxic” throughout.
With `CCS(=O)(=O)CCN(C(=O)Cc1ccc(F)c(C(F)(F)F)c1)[C@H](C)c1nc2ncccn2c1-c1ccc(O)cc1`, the TDI result at Cytochrome P450 3A4 is on record as “Active”.
For `CCOc1ccc(-c2c([C@@H](C)N(CCS(=O)(=O)CC)C(=O)Cc3ccc(F)c(C(F)(F)F)c3)nc3ccccn3c2=O)cc1`, the TDI result on Cytochrome P450 3A4 is on record as “Not Active”.
Turning to `CCOc1ccc(-c2c([C@@H](C)N(CCS(=O)(=O)CC)C(=O)Cc3ccc(F)c(C(F)(F)F)c3)nc3ncccn23)cc1`, the TDI entry on Cytochrome P450 3A4 was “Not Active”.
Turning to `CCOc1ccc(-n2c([C@@H](C)N(CCS(=O)(=O)CC)C(=O)Cc3ccc(F)c(C(F)(F)F)c3)nc3ncccc3c2=O)cc1`, the TDI entry at Cytochrome P450 3A4 is listed as “Not Active”.
As to `CCS(=O)(=O)CCN(C(=O)Cc1ccc(F)c(C(F)(F)F)c1)[C@H](C)c1nc2ccccn2c(=O)c1-c1ccc(C#N)cc1`, the Activity result with PBL [3] and in the data set on PBL [4] was “Toxic” each time.
As for `CCOc1ccc(-n2c([C@@H](C)N(Cc3ccc[n+]([O-])c3)C(=O)Cc3ccc(OC(F)(F)F)cc3)nc3ncccc3c2=O)cc1`, the results for the IC50 in data set [1] and in data set [2] were 7 nM and 14 nM, respectively.
